According to ChEMBL document CHEMBL5032501, “Total Synthesis and Antimalarial Activity of 2-(p-Hydroxybenzyl)-prodigiosins, Isoheptylprodigiosin, and Geometric Isomers of Tambjamine MYP1 Isolated from Marine Bacteria” (J Med Chem, 2021):

How the values were obtained:
Plasmodium falciparum [1] = assay: Antiplasmodial activity against asexual stage of chloroquine-sensitive Plasmodium falciparum D6 infected in human erythrocytes assessed as reduction in parasite growth incubated for 72 hrs by SYBR green 1 staining based assay; type: functional, organism-based; conditions: D6, Erythrocyte
How it was run: (§1)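 P. falciparum grown in human erythrocytes at 2% hematocrit in RPMI 1640 with 0.5% Albumax II, hypoxanthine and gentamicin. Assay run at 0.2% parasitemia, 2% hematocrit, triplicate, 72 h at 37 °C under low oxygen. Starting range 2.5–2500 nM, adjusted as needed. SYBR Green I lysis buffer added for 1 h in the dark, fluorescence read at ex 497/em 520 nm. IC50 by nonlinear regression against drug-free controls.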

Plasmodium falciparum [2] = assay: Antiplasmodial activity against asexual blood stage of multidrug-resistant Plasmodium falciparum Dd2 infected in human erythrocytes assessed as reduction in parasite growth incubated for 72 hrs by SYBR green 1 staining based assay; type: functional, organism-based; conditions: Dd2, Erythrocyte; how it was run: as §1
Plasmodium falciparum [3] = assay: Antiplasmodial activity against asexual blood stage of multidrug-resistant Plasmodium falciparum 7G8 infected in human erythrocytes assessed as reduction in parasite growth incubated for 72 hrs by SYBR green 1 staining based assay; type: functional, organism-based; conditions: 7G8, Erythrocyte; how it was run: as §1
Plasmodium falciparum [4] = assay: Antiplasmodial activity against asexual blood stage of multidrug-resistant Plasmodium falciparum TM90C2B infected in human erythrocytes assessed as reduction in parasite growth incubated for 72 hrs by SYBR green 1 staining based assay; type: functional, organism-based; conditions: Erythrocyte
HepG2 = assay: Cytotoxicity against human HepG2 cells assessed as reduction in cell viability measured for 48 hrs by MTT assay; type: cell-based; conditions: HepG2, 48 h
Plasmodium yoelii [5] = assay: Antimalarial activity against blood stage Plasmodium yoelii infected in CF1 mouse assessed as reduction in parasitemia at 5 mg/kg, po administered once daily for 4 days and measured on day 5 by Giemsa staining based microscopic analysis relative to control; type: functional; parameters: scale not given: the % may be the effect or the level left; conditions: time 4 day
How it was run: (§2)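 Female CF1 mice, 7–8 weeks old, about 30 g, n = 4 per group. Infected iv with 2.5 × 104 P. yoelii (Kenya strain) parasitized erythrocytes from a donor mouse. Dosed orally in PEG-400, 5 or 25 mg/kg once daily for 4 days, starting the day after inoculation. Giemsa-stained tail-vein blood films read the day after the last dose, then weekly to day 28. Parasitemia taken relative to vehicle controls.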

Plasmodium yoelii [6] = assay: Antimalarial activity against blood stage Plasmodium yoelii infected in CF1 mouse assessed as reduction in parasitemia at 25 mg/kg, po administered once daily for 4 days and measured on day 5 by Giemsa staining based microscopic analysis relative to control; type: functional; parameters: scale not given: the % may be the effect or the level left; conditions: time 4 day; how it was run: as §2
[7] = Toxicity in CF-1 mouse infected with blood stage Plasmodium yoelii assessed as reduction in body weight at 5 to 25 mg/kg, po administered once daily for 4 days and measured for 28 days; type: organism-based; conditions: in vivo, 96 h, dose 5-25 mg/kg, time 4 day
How it was run: (§3)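 CF1 mice infected with P. yoelii and given oral doses of 5 or 25 mg/kg in PEG-400 once daily for 4 days. Checked daily for mortality, morbidity and signs of toxicity. Body weight, grooming, posture and locomotion monitored over the study, to day 28. Compared with the vehicle control group.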

[8] = Toxicity in CF-1 mouse infected with blood stage Plasmodium yoelii assessed as behavioral changes at 5 to 25 mg/kg, po administered once daily for 4 days and measured for 28 days; type: organism-based; conditions: in vivo, 96 h, dose 5-25 mg/kg, time 4 day; how it was run: as §3
[9] = Therapeutic index, ratio of IC50 for cytotoxicity against human HepG2 cells to IC50 for antiplasmodial activity against asexual blood stage of chloroquine-sensitive Plasmodium falciparum D6 infected in human erythrocytes
Plasmodium yoelii [10] = assay: Antimalarial activity against blood stage Plasmodium yoelii infected in CF1 mouse assessed as reduction in parasitemia administered orally once daily for 4 days and measured for 28 days by Giemsa staining based microscopic analysis; type: functional; conditions: po, 96 h, time 4 day
How it was run: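 Female CF1 mice, 7–8 weeks old, about 30 g, n = 4 per group. Dosed orally in PEG-400, 5 or 25 mg/kg once daily for 4 days, starting the day after inoculation. Giemsa-stained tail-vein blood films read the day after the last dose, then weekly to day 28. Parasitemia taken relative to vehicle controls.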

SMILES	IC50 (Plasmodium falciparum [1]) [nM]	IC50 (Plasmodium falciparum [2]) [nM]	IC50 (Plasmodium falciparum [3]) [nM]	IC50 (Plasmodium falciparum [4]) [nM]	IC50 (HepG2) [nM]	Activity (Plasmodium yoelii [5]) [%]	Activity (Plasmodium yoelii [6]) [%]	Activity [7]	Activity [8]	selectivity ratio [9]	ED50 (Plasmodium yoelii [10]) [mg/kg/day]	ED90 (Plasmodium yoelii [10]) [mg/kg/day]
CCCCCCCc1cc(/C=C2\N=C(c3ccc(Cc4ccc(O)cc4)[nH]3)C=C2OC)[nH]c1C.Cl	48	54	44	40	9240	25	37	Non-Toxic	Non-Toxic	192		
COC1=CC2=N/C1=C\NCC/C=C/CCCCCCCCc1ccc2[nH]1.Cl	22	16		13	29400	0	100	Non-Toxic	Non-Toxic	1340	15	16
CCN(CC)CCCC(C)Nc1ccnc2cc(Cl)ccc12 (stereo unspecified) [CHLOROQUINE]						100	100					
O=C1C(O)=C([C@H]2CC[C@H](c3ccc(Cl)cc3)CC2)C(=O)c2ccccc21 [ATOVAQUONE]	0.1		0.2									
CCCCc1cc(/C=C2\N=C(c3ccc[nH]3)C=C2OC)[nH]c1C.Cl	11	5.6	8.7	8.5	3320	67	100	Non-Toxic	Non-Toxic	301	2.5	8.5
CCCCCCc1cc(/C=C2\N=C(c3ccc(Cc4ccc(O)cc4)[nH]3)C=C2OC)[nH]c1C.Cl	9	11	13	12	9930	0	9	Non-Toxic	Non-Toxic	1100		
CCCCCCCc1cc(/C=C2\N=C(c3ccc[nH]3)C=C2OC)[nH]c1C.Cl	4.2	4.5	4.1	2.5	1350	89	100	Non-Toxic	Non-Toxic	320	2.6	9.2
CCCCCc1cc(/C=C2\N=C(c3ccc(Cc4ccc(OC)cc4)[nH]3)C=C2OC)[nH]c1C.Cl	2.4	3.2	5.6	2.3	2640	60	100	Non-Toxic	Non-Toxic	1100	3.6	18
CCCCc1cc(/C=C2\N=C(c3ccc(Cc4ccc(O)cc4)[nH]3)C=C2OC)[nH]c1C.Cl	12	12	16	17	8880	0	6	Non-Toxic	Non-Toxic	740		
CCCCCc1cc(/C=C2\N=C(c3ccc[nH]3)C=C2OC)[nH]c1C.Cl	8	7.3	9.2	8.8	1070	63	100	Non-Toxic	Non-Toxic	134	3.7	17
CCCCCCc1cc(/C=C2\N=C(c3ccc[nH]3)C=C2OC)[nH]c1C.Cl	5.9	3.4	3.6	4.6	2420	70	100	Non-Toxic	Non-Toxic	410	1.5	4.8
C=CCCCCCCCCc1ccc(C2=N/C(=C\NCCC=C)C(OC)=C2)[nH]1.Cl	8.9	6.5		2.6	1600	0	42	Non-Toxic	Non-Toxic	180		
CCCCCc1cc(/C=C2\N=C(c3ccc(Cc4ccc(O)cc4)[nH]3)C=C2OC)[nH]c1C.Cl	16	28	27	29	7020	0	0	Non-Toxic	Non-Toxic	439		
COC1=CC(c2ccc[nH]2)=N/C1=C\c1cc(CCCCC(C)C)c(C)[nH]1.Cl	4.1	2.1	2.1	2.6	1490	65	100	Non-Toxic	Non-Toxic	363	2.7	5.9
